Results as given in ChEMBL document CHEMBL4145631, “Riluzole-Triazole Hybrids as Novel Chemical Probes for Neuroprotection in Amyotrophic Lateral Sclerosis” (ACS Med Chem Lett, 2018).
Calls of active or inactive are those of the source. The rule behind the calls is not given here.

Experiments:
Cortical neurone [1] = experiment: Neuroprotective activity against kainate-induced cell death in mouse primary cortical neurons by cell counting method; assay type: functional, cell-based
Cortical neurone [2] = experiment: Neuroprotective activity against kainate-induced cell damage in mouse primary cortical neurons assessed as reduction in kainate-induced neurofilament loss by measuring increase in MAPK level at 1 uM pretreated followed by kainate challenge measured after 18 hrs by fluorescence assay; assay type: functional, cell-based; conditions: in the assay text read “MAP2” for “MAPK”
Procedure, shortened: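 Mouse primary cortical neurons cultured as previously described; dendritic processes stained with anti-MAP2 antibody. Cell-profile perimeter measured by image analysis, each condition normalized to kainate-only.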

Cortical neurone [3] = experiment: Neuroprotective activity against kainate-induced cell death in mouse primary cortical neurons by caspase activation method; assay type: functional, cell-based
Mus musculus [4] = species on record: Mus musculus; experiment: Neuroprotective activity against kainate-induced cell death in mouse primary motor neurons by MTT assay; assay type: functional
Mus musculus [5] = species on record: Mus musculus; experiment: Neuroprotective activity against kainate-induced cell death in mouse primary motor neurons by caspase activation method; assay type: functional
Cortical neurone [6] = experiment: Neuroprotective activity against kainate-induced cell death in mouse primary cortical neurons by MTT assay; assay type: functional, cell-based
Mus musculus [7] = species on record: Mus musculus; experiment: Neuroprotective activity against kainate-induced cell death in mouse primary motor neurons by cell counting method; assay type: functional
Cortical neurone [8] = experiment: Neuroprotective activity against kainate-induced cell damage in mouse primary cortical neurons assessed as reversal of kainate-induced reduction in calcium flux by fura-2-AM dye based fluorescence assay; assay type: functional
Procedure, shortened: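 Mouse primary cortical neurons loaded with fura-2AM for 45 min, washed, then depolarized with 10 mM KCl to drive Ca2+ entry through voltage-gated calcium channels. Flux read on a plate-based system.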

Compound | Activity (Cortical neurone [1]) | Activity (Cortical neurone [2]) | Activity (Cortical neurone [3]) | Activity (Mus musculus [4]) | Activity (Mus musculus [5]) | Activity (Cortical neurone [6]) | Activity (Mus musculus [7]) | Activity (Cortical neurone [8])
N=c1sc2cc(OC(F)(F)F)ccc2n1CCn1cc(-c2ccc(Cl)cc2)nn1 | inactive | inactive | inactive | inactive | inactive | inactive | inactive | Active
CCCCc1ccc(-c2cn(CCn3c(=N)sc4cc(OC(F)(F)F)ccc43)nn2)cc1 | inactive | inactive | inactive | inactive | inactive | inactive | inactive | Active
N=c1sc2cc(OC(F)(F)F)ccc2n1CCn1cc(-c2cccs2)nn1 | inactive | Active | inactive | inactive | inactive | inactive | inactive | Active
N=c1sc2cc(OC(F)(F)F)ccc2n1CCn1cc(C2CCCC2)nn1 | inactive | inactive | inactive | inactive | inactive | inactive | inactive | Active
COc1cccc(-c2cn(CCn3c(=N)sc4cc(OC(F)(F)F)ccc43)nn2)c1 | inactive | inactive | inactive | inactive | inactive | inactive | inactive | Active
N=c1sc2cc(OC(F)(F)F)ccc2n1CCn1cc(-c2ccc(N)cc2)nn1 | inactive | inactive | inactive | inactive | inactive | inactive | inactive | Active
N=c1sc2cc(OC(F)(F)F)ccc2n1CCn1cc(Cc2ccccc2)nn1 | inactive | inactive | inactive | inactive | inactive | inactive | inactive | Active
N=c1sc2cc(OC(F)(F)F)ccc2n1CCn1cc(-c2ccccc2Cl)nn1 | inactive | inactive | inactive | inactive | inactive | inactive | inactive | Active
Cc1ccccc1-c1cn(CCn2c(=N)sc3cc(OC(F)(F)F)ccc32)nn1 | inactive | inactive | inactive | inactive | inactive | inactive | inactive | Active
CCCCCc1ccc(-c2cn(CCn3c(=N)sc4cc(OC(F)(F)F)ccc43)nn2)cc1 | inactive | inactive | inactive | inactive | inactive | inactive | inactive | Active
N=c1sc2cc(OC(F)(F)F)ccc2n1CCn1cc(-c2ccccc2Br)nn1 | inactive | inactive | inactive | inactive | inactive | inactive | inactive | Active
Cn1cncc1-c1cn(CCn2c(=N)sc3cc(OC(F)(F)F)ccc32)nn1 | inactive | inactive | inactive | inactive | inactive | inactive | inactive | Active
Cc1ccc(-c2cn(CCn3c(=N)sc4cc(OC(F)(F)F)ccc43)nn2)cc1 | inactive | inactive | inactive | inactive | inactive | inactive | inactive | Active
N=c1sc2cc(OC(F)(F)F)ccc2n1CCn1cc(C2CCCCC2)nn1 | inactive | inactive | inactive | inactive | inactive | inactive | inactive | Active
